The full list was thinned out, with hits kept by preference.
UPR CHOP act – activators of apoptotic CHOP UPR arm, primary screen, cell-based, CHO-CHOP luciferase reporter, luminescence, uHTS | UPR activation; percent of tunicamycin response over DMSO baseline | activation, % at 10 µM | hit rate 0.34% among 330,000 | AID 449763, 2010;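 active means at 10 µM dose, activation of 40% or more, normalized to positive control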;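 further: 100% = tunicamycin at 10 µg/mL and 0% = DMSO alone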
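System: CHO-CHOP luciferase reporter cell line | Buffer or medium: F12 medium containing 10% fetal bovine serum | Doses: One dose, 10 µM in 0.5% DMSO | Times: 6 h compound exposure at 37 °C after overnight seeding | Signal: Luciferase luminescence | Read-out: % activation vs tunicamycin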
Fh CTSL1 inh – Fasciola hepatica cathepsin L1 inhibitors, primary screen, counter-screen for PFM18AAP inhibitor project, biochemical, QFRET, fluorogenic peptide substrate; recombinant F. hepatica cathepsin L1, Z-Leu-Arg-MCA fluorescence; inhibition, % at 5.96 µM; hit rate 0.49% among 300,000; AID 1906, 2009;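 active means inhibition above the mean of all tested compounds plus 3 SD, set per screening campaign, cut at about 17% in these data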;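 further: 0% = plate median of test compound wells and 100% = 1 µM Z-Phe-Ala-diazomethylketone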
UCH37 DUB inh – inhibitors of human UCH37 deubiquitinase, primary screen, biochemical, Ub-AMC cleavage, fluorescence. Ubiquitin carboxyl-terminal hydrolase isozyme L5 (Homo sapiens), Q9Y5K5. purified proteasome/UCH37. inhibition, % (concentration not given with the values). hit rate 0.33% among 330,000. AID 588478, 2011;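 active means mean inhibition over replicate wells above about 20%, limit read from the data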;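 further: 0% = compound-free wells with enzyme and 100% = wells lacking proteasome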
Target sequence (Q9Y5K5 whole entry, looked up): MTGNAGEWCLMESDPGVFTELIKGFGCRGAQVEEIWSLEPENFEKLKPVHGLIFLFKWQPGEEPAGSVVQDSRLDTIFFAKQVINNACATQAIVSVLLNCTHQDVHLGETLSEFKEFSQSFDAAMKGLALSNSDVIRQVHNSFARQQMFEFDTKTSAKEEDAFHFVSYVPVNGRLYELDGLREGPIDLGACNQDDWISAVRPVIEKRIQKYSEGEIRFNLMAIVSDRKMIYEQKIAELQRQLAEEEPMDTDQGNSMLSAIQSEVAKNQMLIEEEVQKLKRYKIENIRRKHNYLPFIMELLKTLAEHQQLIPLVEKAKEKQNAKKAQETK
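Signal – fluorescence, ex 355 nm, em 460 nm · System – Proteasome-bound UCH37 · Input – 0.15 nM proteasome as dispensed · Timing – 30 min preincubation with enzyme, 25 min cleavage at room temperature · Read-out basis – percent inhibition of cleavage signal versus uninhibited and no-proteasome wells · Medium – Tris-HCl pH 7.4 with ATP-MgCl2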
CHOP inhibitor – inhibitors of CHOP promoter induction, primary screen, cell-based, unfolded protein response, luciferase reporter | CHO-K1 CHOP-promoter luciferase, tunicamycin-induced, 15-18 h | inhibition, % at 10 µM | hit rate 3.8% among 220,000;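 active means compounds that reduced the stress-induced luciferase reporter signal by more than about 70% of percent inhibition, limit read from the data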;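 further: 0% = tunicamycin plus vehicle and 100% = wells without tunicamycin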
XBP1 UPR activ – activators of adaptive XBP1 UPR arm, primary screen, cell-based, CHO-XBP1 luciferase reporter, luminescence, uHTS; activation, % at 20 µM; hit rate 0.33% among 330,000; IRE1-XBP1 UPR activation; percent of tunicamycin response, DMSO as zero;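 active means versus positive control, 20 µM dose yields 30% or more activation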;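 further: 100% = tunicamycin at 10 µg/mL and 0% = DMSO only wells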
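Material: CHO-XBP1 cells stably carrying IRE1-XBP1-driven luciferase reporter / Amount: 1000 cells per well / Compound: 20 µM, 1% DMSO / Times: 6 h treatment, 37 °C / Detection: luciferase luminescence / Measure: % activation of reporter signal versus tunicamycin and DMSO controls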
Numbers without * were called inactive; x = no result shown.

SMILES | UPR CHOP act | Fh CTSL1 inh | UCH37 DUB inh | CHOP inhibitor | XBP1 UPR activ
CN(C)c1ccc(/C=N/NC(=O)CN2CCN(c3ccc(F)cc3)CC2)cc1 | 4.3 | -3.1 | x | 82.0* | 2.4
COC(=O)C1CCN(C2=C(NS(=O)(=O)c3ccc(Cl)cc3)C(=O)c3ccccc3C2=O)CC1 | 0.3 | -0.1 | 3.8 | 8.9 | -1.6
Nc1nonc1-n1nnc(C(=O)NN=Cc2ccccc2Cl)c1-c1ccc2c(c1)OCO2 | x | x | -15.6 | x | x
Cc1ccc(Cn2nc(-c3ccccc3)nc2-c2ccccc2)cc1 | 2.1 | 1.6 | 0.4 | 75.3* | 1.0
Cc1cc(Cl)ccc1OCC(=O)n1cc(C(=O)c2cc(Cl)ccc2O)cn1 | -1.0 | -0.1 | 0.8 | 76.9* | -2.2
O=C(NC(NC(=S)Nc1c(Cl)cc(Cl)cc1Cl)C(Cl)(Cl)Cl)OCc1ccccc1 (stereo not drawn) | 1.6 | 1.4 | 3.1 | 88.3* | 13.7
Cc1cccc(Nc2nc(-c3c(C)nc4ccccn34)cs2)c1 | 9.5 | 0.2 | -14.4 | 77.1* | 5.6
Cc1ccc(C(=O)NNC(=O)Cc2nc3nc(C)cc(C)n3n2)cc1 | -0.9 | 4.4 | 2.2 | x | -0.9
CCN(CC)C(=O)C(=O)NN=Cc1ccc(F)cc1 | x | x | 2.3 | x | x
CCOC(=O)c1ccc(Oc2nc(SC)nc(N(C)C)n2)cc1 | -1.3 | -1.1 | 3.2 | 69.2 | -2.0
Cc1ccc(CNC(=O)c2cc3c(=O)n4ccccc4nc3n(Cc3ccco3)c2=N)cc1 | 3.6 | -1.6 | -33.3 | x | -2.9
CC1CC(=O)c2c(cc3c(-c4c(O)cc(O)c5c(O)c6c(cc45)OC(C)CC6=O)c(O)cc(O)c3c2O)O1 (stereo not drawn) | 10.1 | 12.1 | 21.5* | 82.0* | 13.6
O=C(O)CCCCCCCCCCP(=O)(c1ccccc1)c1ccccc1 | -1.8 | 1.2 | 3.1 | 8.9 | -2.7
Nc1ccc(N2CCOCC2)c2nonc12 | -0.9 | 32.5* | 16.3 | -4.2 | 2.3
CN(C)c1ccc(/C=C/c2ccc3ccccc3n2)cc1 | x | 1.3 | -104.0 | 77.8* | x
COc1ccccc1C=NNC(=O)c1cc2c(OC)c(OC)ccc2[nH]1 | x | x | -8.0 | x | x
Cc1cc(N/N=C/c2cccc([N+](=O)[O-])c2)nc(-n2nc(C)cc2C)n1 | -0.1 | -4.7 | x | 35.8 | 0.9
Cc1ccc(C(C)C)c(OCC(=O)N/N=C/c2cccn2C)c1 | 0.7 | -0.9 | x | 95.9* | -3.8
COc1ccc(-c2n(CC(=O)OC3CC(C)CCC3C(C)C)c3ccccc3[n+]2C)cc1 (stereo not drawn) | x | x | -0.1 | 87.5* | x
CC(=NNC(=O)CNC(=O)c1ccccc1)c1ccc(C)cc1 | x | x | 2.4 | x | x
CC(C1CC2CCC1C2)n1c(COc2ccccc2F)nnc1SCC(N)=O (stereo not drawn) | -2.7 | 0.9 | 2.9 | -5.4 | -3.0
COCc1c(C(=O)NN=Cc2ccccn2)nnn1-c1nonc1N | x | x | -2.2 | x | x
Cc1ccc(NC(=O)c2sccc2SCc2cccc(C(F)(F)F)c2)cc1 | 0.0 | -2.5 | -1.2 | 80.5* | 0.0
COc1ccc(C(=O)NN=C(C)CC(=O)Nc2ccccn2)cc1OC | x | x | 2.1 | x | x
O=P(OC1CCCCC1)(OC1CCCCC1)C(O)c1ccc(Cl)cc1Cl (stereo not drawn) | -1.0 | 3.8 | 1.5 | 91.6* | 3.6
SMILES | UPR CHOP act | Fh CTSL1 inh | UCH37 DUB inh | CHOP inhibitor | XBP1 UPR activ
Cc1ccc2oc(=O)cc(/C=C/c3ccccc3)c2c1 | 0.6 | 6.9 | -6.3 | 75.7* | 0.1
CCCCC/C=C\C[C@H](O)/C=C/c1cccc(C[C@H](O)CCCCO)n1 | 0.1 | 40.6* | 0.2 | 10.9 | -6.7
C(/C=C/c1ccccc1)=NNc1ccc2nncn2n1 | x | x | 11.8 | x | x
O=S(=O)(NN=C1CC(c2ccccc2)Oc2ccccc21)c1ccc(Br)cc1 (stereo not drawn) | x | x | 1.7 | x | x
COc1ccc(-n2ncc3c(N4CCN(c5cc(C)ccc5C)CC4)ncnc32)cc1 | 0.2 | -8.2 | 1.6 | -11.1 | 1.8
O=[N+]([O-])c1cc(Br)cc(C=Nn2cnnc2)c1O | x | x | 14.5 | x | x
Brc1ccc(-c2nc(N/N=C/c3cccnc3)c3ccccc3n2)cc1 | 3.1 | 2.7 | x | 74.2* | 2.2
CC(=NNc1ccc(C(F)(F)F)cn1)c1ccc(S(=O)(=O)NCc2ccco2)cc1 | x | x | 2.1 | x | x
Cc1ccc(C(=O)NN=C2CCCc3ccccc32)c(C)c1 | x | x | 0.0 | x | x
O=C(NN=Cc1cccnc1)c1ccccc1NS(=O)(=O)c1cccs1 | x | x | 5.6 | x | x
COc1nc(N/N=C/c2ccc(-c3cccc([N+](=O)[O-])c3)o2)nc(N2CCOCC2)n1 | x | x | x | 70.8* | x
Cc1ccc(S(=O)(=O)N(C(=O)c2ccncc2)c2ccc(OC(=O)c3ccncc3)c3ccccc23)cc1 | 13.8 | -6.3 | -2.2 | -26.6 | -2.3
O=C(Nc1ccc(N2CCOCC2)c2nonc12)C1CCCC1 | 0.3 | -4.4 | 1.3 | 45.3 | -0.1
O=C(CNS(=O)(=O)c1cccc(Cl)c1)OCc1csc(-c2ccccc2)n1 | 3.4 | -19.9 | x | 89.8* | 7.7
CC(=O)Oc1oc(-c2ccccc2)nc1C=Nc1ccccc1 | -0.2 | 26.2* | 1.8 | -2.2 | 4.4
CC(NS(=O)(=O)/C=C/c1ccccc1)C(=O)O (stereo not drawn) | 1.6 | -3.9 | -0.2 | 85.8* | 0.0
CCOC(=O)C1CCCN(S(=O)(=O)c2ccc(NC(C)=O)cc2)C1 (stereo not drawn) | -0.6 | 0.4 | 2.3 | 9.6 | 0.9
CCOC(=O)Nc1nnc(-c2ccccc2OC)s1 | 3.4 | 3.0 | -10.7 | -8.1 | 3.5
O=C(NN=C/C(Cl)=C/c1ccccc1)c1ccccn1 | x | x | 5.5 | x | x
FC(F)(F)c1cccc(NC(=S)N2CCN(c3ccccc3)CC2)c1 | 3.3 | -3.6 | 1.5 | 79.9* | -4.7
CC(=NNC(=O)CCC1C(=O)NN=C1C)c1ccc(Cl)cc1 (stereo not drawn) | x | x | -0.4 | x | x
C#CCOCCOCCOCCNc1nc(N2CCN(C(=O)[C@H]([C@@H](C)CC)n3cc([C@@H](N)Cc4ccc(O)cc4)nn3)CC2)nc(N2CCN(C(=O)[C@H](CCCCN)n3cc([C@@H](N)CC(C)C)nn3)CC2)n1 | -1.5 | 28.0* | 0.4 | 5.1 | -0.6
OC(CN1CCN(c2ccccc2)CC1)Cn1c2ccccc2c2ccccc21 (stereo not drawn) | 0.9 | 2.4 | 1.9 | 80.2* | -3.3
COc1ccc(-c2onc3ccc(Cl)cc23)cc1 | 2.7 | -0.3 | 1.5 | 79.1* | 1.8
